# Columns and labels:
# Type in all cases: functional
# NCI-H226 = test: Growth inhibition of human NCI-H226 cells incubated for 48 hrs by sulforhodamine B assay; details: NCI-H226, 48 h; for CC50: read-out: LC50 (the source's name)
# In short: (§1)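 NCI-60 five-dose screen at 0.01, 0.1, 1, 10 and 100 µM, 48 h incubation, sulforhodamine B end point. GI50 (50% decrease in net growth), TGI (total growth inhibition) and LC50 (net 50% loss of initial cells) taken from log concentration versus % growth inhibition curves.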
# SF-539 = test: Anticancer activity against human SF539 cells assessed as cell growth at 10 uM after 48 hrs by sulforhodamine B assay relative to control; details: SF-539, 48 h, read-out: Activity
# In short: (§2)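 Single-dose NCI-60 panel screen: compound added at 10 µM and the culture incubated 48 h. The end point was read by protein staining with sulforhodamine B. The value is percent growth of treated cells relative to untreated control cells, reported as a mean graph across the panel.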
# NCI-H460 = test: Growth inhibition of human NCI-H460 cells incubated for 48 hrs by sulforhodamine B assay; details: NCI-H460, 48 h; for CC50: read-out: LC50 (the source's name); in short: as §1
# MOLT-4 = test: Growth inhibition of human MOLT4 cells incubated for 48 hrs by sulforhodamine B assay; details: MOLT-4, 48 h; for CC50: read-out: LC50 (the source's name); in short: as §1
# HCT-15 = test: Growth inhibition of human HCT15 cells incubated for 48 hrs by sulforhodamine B assay; details: HCT-15, 48 h; for CC50: read-out: LC50 (the source's name); in short: as §1
# CCRF-CEM = test: Growth inhibition of human CCRF-CEM cells incubated for 48 hrs by sulforhodamine B assay; details: for CC50: read-out: LC50 (the source's name); in short: as §1
# MDA-MB-231 = test: Growth inhibition of human MDA-MB-231 cells incubated for 48 hrs by sulforhodamine B assay; details: MDA-MB-231, 48 h; in short: as §1
# UACC-257 = test: Growth inhibition of human UACC257 cells incubated for 48 hrs by sulforhodamine B assay; details: UACC-257, 48 h; for CC50: read-out: LC50 (the source's name)
# In short: (§3)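 NCI 60 human tumour cell line panel, five-dose study at 0.01, 0.1, 1, 10 and 100 µM, 48 h incubation. Sulforhodamine B protein-binding dye end point. GI50 (50% decrease in net cell growth), TGI (total growth inhibition) and LC50 (net 50% loss of initial cells) read from log concentration versus % growth inhibition curves.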
# CAKI-1 = test: Growth inhibition of human Caki1 cells incubated for 48 hrs by sulforhodamine B assay; details: CAKI-1, 48 h; for CC50: read-out: LC50 (the source's name); in short: as §1
# EKVX = test: Growth inhibition of human EKVX cells incubated for 48 hrs by sulforhodamine B assay; details: for CC50: read-out: LC50 (the source's name); in short: as §1
# PC-3 = test: Growth inhibition of human PC3 cells incubated for 48 hrs by sulforhodamine B assay; details: PC-3, 48 h; for CC50: read-out: LC50 (the source's name); in short: as §1
# DU-145 = test: Growth inhibition of human DU145 cells incubated for 48 hrs by sulforhodamine B assay; details: DU-145, 48 h; for CC50: read-out: LC50 (the source's name); in short: as §1
# MDA-MB-435 = test: Growth inhibition of human MDA-MB-435 cells incubated for 48 hrs by sulforhodamine B assay; details: MDA-MB-435, 48 h; for CC50: read-out: LC50 (the source's name); in short: as §1
# SK-OV-3 = test: Growth inhibition of human SKOV3 cells incubated for 48 hrs by sulforhodamine B assay; details: SK-OV-3, 48 h; for CC50: read-out: LC50 (the source's name); in short: as §3
# HOP-62 = test: Growth inhibition of human HOP62 cells incubated for 48 hrs by sulforhodamine B assay; details: HOP-62, 48 h; for CC50: read-out: LC50 (the source's name); in short: as §1
# SR = test: Growth inhibition of human SR cells incubated for 48 hrs by sulforhodamine B assay; details: for CC50: read-out: LC50 (the source's name); in short: as §3
# SF-295 = test: Growth inhibition of human SF295 cells incubated for 48 hrs by sulforhodamine B assay; details: SF-295, 48 h; for CC50: read-out: LC50 (the source's name); in short: as §3
# NCI/ADR-RES = test: Growth inhibition of human NCI/ADR-RES cells incubated for 48 hrs by sulforhodamine B assay; in short: as §1
# TK-10 = test: Growth inhibition of human TK10 cells incubated for 48 hrs by sulforhodamine B assay; details: TK-10, 48 h; for CC50: read-out: LC50 (the source's name); in short: as §3
# NCI-H23 = test: Growth inhibition of human NCI-H23 cells incubated for 48 hrs by sulforhodamine B assay; details: NCI-H23, 48 h; for CC50: read-out: LC50 (the source's name); in short: as §1
# UACC-62 = test: Growth inhibition of human UACC62 cells incubated for 48 hrs by sulforhodamine B assay; details: UACC-62, 48 h; for CC50: read-out: LC50 (the source's name); in short: as §3
# MDA-MB-468 = test: Growth inhibition of human MDA-MB-468 cells incubated for 48 hrs by sulforhodamine B assay; details: MDA-MB-468, 48 h; for CC50: read-out: LC50 (the source's name); in short: as §1
# A549 = test: Growth inhibition of human A549/ATCC cells incubated for 48 hrs by sulforhodamine B assay; details: A549, 48 h; for CC50: read-out: LC50 (the source's name); in short: as §1
# HOP-92 = test: Anticancer activity against human HOP92 cells assessed as cell growth at 10 uM after 48 hrs by sulforhodamine B assay relative to control; details: HOP-92, 48 h, read-out: Activity; in short: as §2
# SN12C = test: Growth inhibition of human SN12C cells incubated for 48 hrs by sulforhodamine B assay; details: for CC50: read-out: LC50 (the source's name); in short: as §3
# KM12 = test: Growth inhibition of human KM12 cells incubated for 48 hrs by sulforhodamine B assay; details: KM12, 48 h; for CC50: read-out: LC50 (the source's name); in short: as §1
# HL-60(TB) = test: Growth inhibition of human HL-60(TB) cells incubated for 48 hrs by sulforhodamine B assay; details: HL-60, 48 h; for CC50: read-out: LC50 (the source's name)
# In short: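 NCI-60 five-dose screen at 0.01, 0.1, 1, 10 and 100 µM for 48 h, sulforhodamine B read-out. GI50 taken from log concentration versus % growth inhibition curves as the concentration giving 50% decrease in net cell growth.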
compound,measurement,setting,value
C=C1CC[C@@H]2[C@](C)(COC(C)=O)[C@H](OC(C)=O)CC[C@@]2(C)[C@H]1CC(Nc1ccc(S(=O)(=O)Nc2nccs2)cc1)C1=CCOC1=O (some centres undefined),GI50,NCI-H226,2.36 µM
same,TGI,NCI-H226,5.37 µM
same,CC50,NCI-H226,> 100 µM
same,growth at 10 µM,SF-539,-67.1%
same,GI50,NCI-H460,10.7 µM
same,TGI,NCI-H460,25.3 µM
same,CC50,NCI-H460,59.9 µM
same,GI50,MOLT-4,3.68 µM
same,TGI,MOLT-4,73.2 µM
same,CC50,MOLT-4,> 100 µM
same,GI50,HCT-15,1.73 µM
same,TGI,HCT-15,4.12 µM
same,CC50,HCT-15,9.84 µM
same,GI50,CCRF-CEM,2.28 µM
same,TGI,CCRF-CEM,6.76 µM
same,CC50,CCRF-CEM,> 100 µM
same,GI50,MDA-MB-231,3.3 µM
same,LC50 (concentration giving net 50% loss of initial cells),MDA-MB-231,37.6 µM
same,TGI,MDA-MB-231,8.25 µM
same,GI50,UACC-257,2.55 µM
same,TGI,UACC-257,5.61 µM
same,CC50,UACC-257,17.2 µM
same,GI50,CAKI-1,3.8 µM
same,TGI,CAKI-1,14.2 µM
same,CC50,CAKI-1,37.7 µM
same,GI50,EKVX,14 µM
same,TGI,EKVX,27 µM
same,CC50,EKVX,52 µM
same,GI50,PC-3,7.74 µM
same,TGI,PC-3,21.5 µM
same,CC50,PC-3,52.2 µM
same,GI50,DU-145,4.47 µM
same,TGI,DU-145,15.8 µM
same,CC50,DU-145,39.8 µM
same,GI50,MDA-MB-435,3.29 µM
same,TGI,MDA-MB-435,12.7 µM
same,CC50,MDA-MB-435,38 µM
same,GI50,SK-OV-3,14.4 µM
same,TGI,SK-OV-3,27.8 µM
same,CC50,SK-OV-3,53.5 µM
same,GI50,HOP-62,13.8 µM
same,TGI,HOP-62,27.5 µM
same,CC50,HOP-62,54.7 µM
same,GI50,SR,1.33 µM
same,TGI,SR,> 100 µM
same,CC50,SR,> 100 µM
same,GI50,SF-295,13.8 µM
same,TGI,SF-295,27.2 µM
same,CC50,SF-295,53.8 µM
same,GI50,NCI/ADR-RES,2.97 µM
same,LC50 (concentration giving net 50% loss of initial cells),NCI/ADR-RES,> 100 µM
same,TGI,NCI/ADR-RES,12.7 µM
same,GI50,TK-10,9.45 µM
same,TGI,TK-10,21.2 µM
same,CC50,TK-10,46.1 µM
same,GI50,NCI-H23,10 µM
same,TGI,NCI-H23,24.8 µM
same,CC50,NCI-H23,61.6 µM
same,GI50,UACC-62,1.76 µM
same,TGI,UACC-62,4.42 µM
same,CC50,UACC-62,13.5 µM
same,GI50,MDA-MB-468,1.83 µM
same,TGI,MDA-MB-468,4.43 µM
same,CC50,MDA-MB-468,14.1 µM
same,GI50,A549,3.67 µM
same,TGI,A549,11.2 µM
same,CC50,A549,40.4 µM
same,growth at 10 µM,HOP-92,54%
same,GI50,SN12C,1.87 µM
same,TGI,SN12C,4.39 µM
same,CC50,SN12C,14.3 µM
same,GI50,KM12,7.57 µM
same,TGI,KM12,21.7 µM
same,CC50,KM12,53.3 µM
same,GI50,HL-60(TB),3.01 µM
same,TGI,HL-60(TB),13.3 µM
same,CC50,HL-60(TB),> 100 µM
C=C1CC[C@@H]2[C@](C)(COC(C)=O)[C@H](OC(C)=O)CC[C@@]2(C)[C@H]1CC(Nc1ccc(S(=O)(=O)Nc2nccc(C)n2)cc1)C1=CCOC1=O (some centres undefined),GI50,NCI-H226,2.33 µM
same,TGI,NCI-H226,5.91 µM
same,CC50,NCI-H226,> 100 µM
same,growth at 10 µM,SF-539,-62.7%
same,GI50,NCI-H460,4.88 µM
same,TGI,NCI-H460,18.3 µM
same,CC50,NCI-H460,53.9 µM
same,GI50,MOLT-4,3.22 µM
same,TGI,MOLT-4,17.9 µM
same,CC50,MOLT-4,> 100 µM
same,GI50,HCT-15,1.79 µM
same,TGI,HCT-15,4.24 µM
same,CC50,HCT-15,10.2 µM
same,GI50,CCRF-CEM,0.0073 µM
same,TGI,CCRF-CEM,3.09 µM
same,CC50,CCRF-CEM,> 100 µM
same,GI50,MDA-MB-231,3.62 µM
same,LC50 (concentration giving net 50% loss of initial cells),MDA-MB-231,40.5 µM
same,TGI,MDA-MB-231,10.2 µM
same,GI50,UACC-257,4.8 µM
same,TGI,UACC-257,16.4 µM
same,CC50,UACC-257,42.8 µM
same,GI50,CAKI-1,3.56 µM
same,TGI,CAKI-1,12.5 µM
same,CC50,CAKI-1,35.5 µM
same,GI50,EKVX,13.9 µM
same,TGI,EKVX,27.1 µM
same,CC50,EKVX,52.7 µM
same,GI50,PC-3,4.46 µM
same,TGI,PC-3,15.7 µM
same,CC50,PC-3,43.3 µM
same,GI50,DU-145,3.36 µM
same,TGI,DU-145,11.8 µM
same,CC50,DU-145,34.9 µM
same,GI50,MDA-MB-435,2.92 µM
same,TGI,MDA-MB-435,10.4 µM
same,CC50,MDA-MB-435,34.2 µM
same,GI50,SK-OV-3,12.7 µM
same,TGI,SK-OV-3,25.3 µM
same,CC50,SK-OV-3,50.3 µM
same,GI50,HOP-62,10.3 µM
same,TGI,HOP-62,22.5 µM
same,CC50,HOP-62,49.3 µM
same,GI50,SR,0.75 µM
same,TGI,SR,> 100 µM
same,CC50,SR,> 100 µM
same,GI50,SF-295,12.4 µM
same,TGI,SF-295,25.6 µM
same,CC50,SF-295,52.9 µM
same,GI50,NCI/ADR-RES,2.94 µM
same,LC50 (concentration giving net 50% loss of initial cells),NCI/ADR-RES,> 100 µM
same,TGI,NCI/ADR-RES,13.5 µM
same,GI50,TK-10,4.94 µM
same,TGI,TK-10,15.8 µM
same,CC50,TK-10,40.4 µM
same,GI50,NCI-H23,3.78 µM
same,TGI,NCI-H23,16 µM
same,CC50,NCI-H23,50.6 µM
same,GI50,UACC-62,2.38 µM
same,TGI,UACC-62,7.12 µM
same,CC50,UACC-62,30.3 µM
same,GI50,MDA-MB-468,1.99 µM
same,TGI,MDA-MB-468,4.3 µM
same,CC50,MDA-MB-468,9.3 µM
same,GI50,A549,8.19 µM
same,TGI,A549,21.9 µM
same,CC50,A549,52.2 µM
same,growth at 10 µM,HOP-92,71.6%
same,GI50,SN12C,2.64 µM
same,TGI,SN12C,6.17 µM
same,CC50,SN12C,81.2 µM
same,GI50,KM12,4.59 µM
same,TGI,KM12,16.4 µM
same,CC50,KM12,44.4 µM
same,GI50,HL-60(TB),2.1 µM
same,TGI,HL-60(TB),5.63 µM
same,CC50,HL-60(TB),> 100 µM
